Assay outcomes: PubChem, several laboratories
bCat KO growth: beta-catenin-lacking colon tumor cell growth suppression; 140,000 compounds, 1.5% hits; viability, % at 10 µM; HCT116 beta-catenin knockout viability, CellTiter-Glo, 60 h; active compounds read low; AID 818;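 active means viability at or under a set limit, the compound median less 4 SD, cut at about 6% in these data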
HUVEC inhibit: blocks proliferation of human endothelial cells. viability, % at 10 µM (by protocol). 86,000 compounds, 1.1% hits. AID 648. HUVEC proliferation, CellTiter-Glo luminescence, 72 h; active compounds read low;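 active means viability at or below 30%; inactive means viability above 30%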
Lung fibro prol: blocks proliferation of human lung fibroblasts | LL 47 human lung fibroblast viability, ATP luminescence; active compounds read low | 85,000 compounds, 1.1% hits | viability, % at 10 µM;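 active means viability at or below 50% in the single dose screen; inactive means viability above 50%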;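 further: compound exposure lasted 72 h before the ATP readout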
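Test system: LL 47 human lung fibroblasts; Quantity: 1,150 cells/well; Buffer or medium: IMEM plus 15% FBS; Dosing: tenfold compound dosing solution, DMSO at 0.1%; Timing: overnight cell rest, 72 h compound treatment at 37 °C; Detection: ATP-based CellTiter-Glo luminescent readout; Read-out basis: viability percentage against median untreated-cell control; Controls: cell-only wells, no compound.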
H69AR inhibit: blocks growth of human H69AR lung tumor cells. AID 598. 85,000 compounds, 6% hits. H69AR lung tumor viability, ATP luminescence, 72 h; active compounds read low. viability, % at 10 µM;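 active means viability at or below 40%; inactive means viability above 40%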;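 further: multidrug resistant small cell line overexpressing MRP-1 efflux transporter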
HCT116 PTEN-null: PTEN-deleted cell growth suppression; HCT116 PTEN-null viability, CellTiter-Glo, 60 h; active compounds read low; viability, % at 10 µM; 140,000 compounds, 1.2% hits; AID 827;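 active means viability at or below a set limit, 4 SD under the median of all tested compounds, cut at about 3.7% in these data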;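 further: PTEN knockout HCT116 line with beta catenin targeted HCT116 as companion control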
Calb biofilm kill: kills Candida albicans biofilms. C. albicans biofilm + clotrimazole, Alamar Blue. inhibition, % at 6 µM. 85,000 compounds, 0.14% hits. AID 834;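 active means inhibition above 20%; inactive means inhibition below 20%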;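 further: preformed 24 hr biofilms exposed to compound for 48 hr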
A number is an active result; – = inactive; · = no result shown. Shown is part of a subset that was picked to be rich in hits.

SMILES	bCat KO growth	HUVEC inhibit	Lung fibro prol	H69AR inhibit	HCT116 PTEN-null	Calb biofilm kill
COc1ccc(C2C(C#N)=C(N)Oc3c2c(-c2ccccc2)nn3-c2ccccc2)c(OC)c1OC (stereo not given)	–	·	·	·	–	·
CCCC1CCc2c(sc(NC(=O)OCC)c2C#N)C1 (stereo not given)	–	–	–	28	–	–
CCCCn1c(SCc2nc3ccccc3s2)nc2ccccc2c1=O	–	·	·	·	–	·
O=C(Oc1ccc(F)cc1C(=O)/C=C/c1cccs1)c1cccc([N+](=O)[O-])c1	–	–	–	3.0	–	–
N#CC1(C#N)CC(C=O)=C(N)C1(C#N)CC(=O)C12CC3CC(CC(C3)C1)C2 (stereo not given)	–	·	·	·	–	·
O=C(N/C=N/OCc1ccc(Cl)cc1Cl)NOCc1c(Cl)cccc1Cl	–	–	–	11.2	–	–
Cc1cc(NC(=O)COC(=O)c2ccc(S(=O)(=O)N3CCCc4ccccc43)cc2)no1	–	–	–	23	–	–
c1ccc2nc3c(nc2c1)c1ccccc1n3CCN1CCOCC1	–	–	–	–	–	–
CC(C)CN1C(=S)SC(C)(C)C1n1oc(=O)n(-c2ccccc2)c1=O (stereo not given)	–	·	·	·	–	·
COc1ccccc1NS(=O)(=O)c1ccc(NC(C)=O)cc1	–	–	–	–	–	–
CCC(C)(C)n1nnnc1C(c1cc2ccc(OC)cc2[nH]c1=O)N1CCc2ccccc21 (stereo not given)	–	–	–	–	–	–
Cc1n[nH]c(C)c1CCc1nc2c3ccccc3nc(SCC(=O)Nc3ccccc3F)n2n1	–	–	–	–	–	–
Cc1ccc(-c2nnc(N3CCN(c4ccccn4)CC3)c3ccccc23)cc1	3.5	–	–	–	–	–
CCOCCOC(=O)c1[nH]c2c(c1C)C(=O)CC(c1ccc(N(C)C)cc1)C2 (stereo not given)	–	·	·	·	–	·
CCOC(=O)NC1(NCc2ccccc2)Oc2ccccc2O1	–	–	–	19.4	–	–
CCOC(=O)COc1ccc2nsnc2c1	–	–	·	–	–	–
CCCCOc1ccc(CC(=O)NO)cc1	–	–	–	4.8	–	–
O=C(Nc1nc(-c2ccccn2)cs1)c1ccc(S(=O)(=O)N2CCCCC2)cc1	·	–	48	–	·	–
O=C(N=Nc1c(O)n(Cc2ccccc2)c2ccccc12)c1cc2ccccc2cc1O	1.7	·	·	·	1.5	·
COc1ccc(C2c3c(ncn(CCN4CCOCC4)c3=N)Oc3ccc4ccccc4c32)cc1 (stereo not given)	1.5	29	–	1.3	1.1	–
CN(C)c1ccc(/C=C/c2ccncc2)cc1	–	–	–	–	–	–
CCN(CC)S(=O)(=O)c1cc(C(=O)Nc2cc(Cl)ccc2N2CCN(C)CC2)ccc1Cl	0.6	·	·	·	0.5	·
Cc1nc2c3cc(Cl)ccc3n(CCN3CCCCC3)c2s1	–	–	49	26	–	–
O=C(CSC1=NCCN1)NC1CCCCCC1	–	–	–	–	–	–
O=C(O)C1CCN(c2nc(-c3ccccc3)nc3c2oc2ccccc23)CC1	–	–	–	19.3	–	–
SMILES	bCat KO growth	HUVEC inhibit	Lung fibro prol	H69AR inhibit	HCT116 PTEN-null	Calb biofilm kill
O=S(=O)(c1ccc(Cl)s1)N1CCCc2cccc(O)c21	–	·	·	·	–	·
Cc1nn(-c2ccccc2)c(Cl)c1C(=O)NCC(=O)O	–	–	–	–	–	–
Oc1ccccc1-c1cc(-c2ccccc2Cl)[nH]n1	–	25.0	–	22.1	–	–
Cc1nc2ccccc2n1CCc1nc2c3ccccc3nc(SCC#N)n2n1	–	28	–	22	–	–
Cc1nc2ccsc2c(=O)n1-c1ccc(Cl)cc1	–	·	·	·	–	·
COc1ccc(S(=O)(=O)Nc2ccc(O)c3ccccc23)cc1	1.5	2.3	–	1.8	2.3	·
CN(C)CCCNS(=O)(=O)c1ccc(N2CCC(c3ccc(Cl)cc3)=N2)cc1	1.2	3.2	1.6	0.5	1.1	–
Nc1cc(CN2C(=O)c3ccccc3C2=O)cc(Cl)c1O	–	–	–	34	–	–
O=[N+]([O-])c1ccccc1-c1cc(-c2cc(Cl)ccc2O)n[nH]1	–	·	·	·	–	·
Cc1nn(-c2ccccc2)c2[nH]c(=O)c(CNc3ccc(N4CCOCC4)cc3)cc12	–	–	–	18	–	–
CCOC(=O)COc1ccc2ccccc2c1/C=C/[N+](=O)[O-]	3.3	·	·	·	2.6	·
COc1ccc(-n2nnnc2S(=O)(=O)Cc2ccc(C(=O)O)cc2)cc1	–	–	–	–	–	–
COC(=O)C1CN(S(=O)(=O)c2ccccc2)CCN1S(=O)(=O)c1ccccc1 (stereo not given)	–	–	–	–	–	–
CN(C)c1ccc(-c2nn3c(-c4ccncc4)nnc3s2)cc1	·	–	–	32	·	–
Cc1ccc(Sc2oc(/C=N/n3cnnc3)cc2Br)cc1	–	–	–	23	–	–
N#CC1=C(N)C(C#N)(C#N)C(c2ccncc2)C2CN(C(=O)OCc3ccccc3)CC=C12 (stereo not given)	–	–	–	7.7	–	–
CCOc1ccccc1NC(=O)c1c(NC(=O)CNCc2ccco2)sc2c1CCC2	·	–	–	–	·	–
COc1ccccc1NC(=O)c1sc2nc(-c3ccco3)ccc2c1N	–	–	–	–	–	–
Cc1ccc(-c2nc3ccccc3s2)cc1NC(=S)NC(=O)c1cccc2ccccc12	1.3	·	·	·	1.7	·
COc1ccc(-c2[nH]c(-c3ccc4c(c3)OCO4)nc2-c2ccccc2)cc1	1.3	·	·	·	1.4	·
CCOC(=O)c1c(-c2cccs2)csc1NC(=O)CNCCN1CCOCC1	–	·	·	·	–	·
c1ccc(-c2ccc(-c3cnc4n3CCCCC4)cc2)cc1	–	–	–	–	–	–
COc1ccc(CC(=O)Nc2ccc3c(c2)OCO3)cc1S(=O)(=O)N1CCOCC1	–	–	–	–	–	–
COc1ccc(-c2nnn(CC(=O)N(Cc3cccs3)C(C)C(=O)NC3CCCC3)n2)cc1OC (stereo not given)	–	–	–	–	–	–
COc1ccc(C(=O)COC(=O)c2ccc(NC(=O)c3ccccc3)cc2)cc1	1.1	·	·	·	–	·
COc1ccc(-n2c(SCC(=O)Nc3sc4c(c3C#N)CCCC4)nnc2-c2ccccc2OC)cc1	–	–	–	–	–	–
